Where “and” joins values, the source holds several entries; their conditions need not be identical. Equal values may be shown once.
System: Fibroblast
Experiment: Multiplex assay against human fibroblast
Assay type: toxicity, cell-based
Method in brief: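 Hoechst33342, BioTracker Green Microtubule Cytoskeleton Dye, MitoTracker Red and Annexin V Alexa Fluor 680 were added to live cells at seeding, and imaging on a CQ1 microscope at 37°C and 5% CO2 followed compound addition. Gating by CellPathfinder machine learning separated cells into Hoechst high-intensity objects or normal cells, then normal cells into healthy, pyknosed or fragmented nuclei, then pyknosed cells into mitotic or apoptotic. Per cents of healthy-nucleus cells are reported for the tubulin, mitochondrial-mass and membrane-permeability phenotypes.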

[1] = 12 h, 1 µM, compound concentration 1 uM
[2] = 12 h, 10 µM, compound concentration 10 uM
[3] = 24 h, 1 µM, compound concentration 1 uM
[4] = 24 h, 10 µM, compound concentration 10 uM
[5] = 48 h, 1 µM, compound concentration 1 uM
[6] = 48 h, 10 µM, compound concentration 10 uM

COCCNc1cc(NC(=O)N2CCCc3cc(CN4CCN(C)CC4=O)c(C=O)nc32)ncc1C#N [FGF401]
Population Apoptotic (%) [1]: 10.64% and 13.95% | Population Fragmented Nuclei (%) [1]: 11.5% and 4.82% | Population Healthy Nuclei (%) [1]: 65% and 77.91% | Population Hoechst High Intensity Objects (%) [1]: 0% | Population Membrane Permeable-Phenotype (%) [1]: 3.85% and 1.03% | Population Mitochondria Different-Phenotype (%) [1]: 6.15% and 8.25% | Population Mitotic Cells (%) [1]: 89.36% and 86.05% | Population Normal (%) [1]: 100% | Population Pyknosed Nuclei (%) [1]: 23.5% and 17.27% | Population Tubulin-Different-Phenotype (%) [1]: 13.08% and 10.31% | Total Cell Count [1]: 200 and 249 | Population Apoptotic (%) [2]: 14.63% and 19.35% | Population Fragmented Nuclei (%) [2]: 15.03% and 6.59% | Population Healthy Nuclei (%) [2]: 58.17% and 76.37% | Population Hoechst High Intensity Objects (%) [2]: 0% | Population Membrane Permeable-Phenotype (%) [2]: 3.37% and 5.76% | Population Mitochondria Different-Phenotype (%) [2]: 11.24% and 10.07% | Population Mitotic Cells (%) [2]: 85.37% and 80.65% | Population Normal (%) [2]: 100% | Population Pyknosed Nuclei (%) [2]: 26.8% and 17.03% | Population Tubulin-Different-Phenotype (%) [2]: 22.47% and 25.9% | Total Cell Count [2]: 153 and 182 | Population Apoptotic (%) [3]: 11.11% and 15.38% | Population Fragmented Nuclei (%) [3]: 11.01% and 5.33% | Population Healthy Nuclei (%) [3]: 68.35% and 89.34% | Population Hoechst High Intensity Objects (%) [3]: 0% | Population Membrane Permeable-Phenotype (%) [3]: 7.38% and 0.46% | Population Mitochondria Different-Phenotype (%) [3]: 4.7% and 6.42% | Population Mitotic Cells (%) [3]: 88.89% and 84.62% | Population Normal (%) [3]: 100% | Population Tubulin-Different-Phenotype (%) [3]: 9.4% and 12.84% | Total Cell Count [3]: 218 and 244 | Population Apoptotic (%) [4]: 8.57% and 3.23% | Population Fragmented Nuclei (%) [4]: 12.26% and 4.02% | Population Healthy Nuclei (%) [4]: 65.16% and 80.4% | Population Hoechst High Intensity Objects (%) [4]: 0% | Population Membrane Permeable-Phenotype (%) [4]: 8.91% and 3.75% | Population Mitochondria Different-Phenotype (%) [4]: 6.93% and 8.75% | Population Mitotic Cells (%) [4]: 91.43% and 96.77% | Population Normal (%) [4]: 100% | Population Pyknosed Nuclei (%) [4]: 22.58% and 15.58% | Population Tubulin-Different-Phenotype (%) [4]: 17.82% and 16.88% | Total Cell Count [4]: 155 and 199 | Population Fragmented Nuclei (%) [5]: 9.45% and 6.06% | Population Healthy Nuclei (%) [5]: 81.89% and 88.26% | Population Hoechst High Intensity Objects (%) [5]: 0% | Population Membrane Permeable-Phenotype (%) [5]: 0.48% and 1.29% | Population Mitochondria Different-Phenotype (%) [5]: 12.02% and 2.58% | Population Mitotic Cells (%) [5]: 63.64% and 93.33% | Population Normal (%) [5]: 100% | Population Pyknosed Nuclei (%) [5]: 8.66% and 5.68% | Population Tubulin-Different-Phenotype (%) [5]: 2.88% and 11.59% | Total Cell Count [5]: 254 and 264 | Population Apoptotic (%) [6]: 27.27% and 18.18% | Population Fragmented Nuclei (%) [6]: 9.49% and 6.84% | Population Healthy Nuclei (%) [6]: 83.54% and 87.37% | Population Hoechst High Intensity Objects (%) [6]: 0% | Population Membrane Permeable-Phenotype (%) [6]: 1.52% and 1.81% | Population Mitotic Cells (%) [6]: 72.73% and 81.82% | Population Normal (%) [6]: 100% | Population Pyknosed Nuclei (%) [6]: 6.96% and 5.79% | Population Tubulin-Different-Phenotype (%) [6]: 9.85% and 22.29% | Total Cell Count [6]: 158 and 190

Cc1cccc(F)c1C(=O)Nc1cnc(-c2cc3c(cc2Cl)OC(F)(F)O3)cn1 [ZEGOCRACTIN]
Population Apoptotic (%) [1]: 6.56% and 18.18% | Population Fragmented Nuclei (%) [1]: 12.97% and 3.23% | Population Healthy Nuclei (%) [1]: 61.51% and 79.03% | Population Hoechst High Intensity Objects (%) [1]: 0% | Population Membrane Permeable-Phenotype (%) [1]: 2.04% | Population Mitochondria Different-Phenotype (%) [1]: 8.16% | Population Mitotic Cells (%) [1]: 93.44% and 81.82% | Population Normal (%) [1]: 100% | Population Pyknosed Nuclei (%) [1]: 25.52% and 17.74% | Population Tubulin-Different-Phenotype (%) [1]: 17.01% and 13.61% | Total Cell Count [1]: 239 and 186 | Population Apoptotic (%) [2]: 8.93% and 22.86% | Population Fragmented Nuclei (%) [2]: 13.11% and 8.77% | Population Healthy Nuclei (%) [2]: 56.28% and 70.76% | Population Hoechst High Intensity Objects (%) [2]: 0% | Population Membrane Permeable-Phenotype (%) [2]: 3.88% and 4.96% | Population Mitochondria Different-Phenotype (%) [2]: 17.48% and 19.01% | Population Mitotic Cells (%) [2]: 91.07% and 77.14% | Population Normal (%) [2]: 100% | Population Pyknosed Nuclei (%) [2]: 30.6% and 20.47% | Population Tubulin-Different-Phenotype (%) [2]: 24.27% and 42.15% | Total Cell Count [2]: 183 and 171 | Population Apoptotic (%) [3]: 11.11% and 9.52% | Population Fragmented Nuclei (%) [3]: 9.33% and 2.59% | Population Healthy Nuclei (%) [3]: 73.88% and 86.53% | Population Hoechst High Intensity Objects (%) [3]: 0% | Population Membrane Permeable-Phenotype (%) [3]: 3.54% and 0% | Population Mitochondria Different-Phenotype (%) [3]: 7.07% and 6.59% | Population Mitotic Cells (%) [3]: 88.89% and 90.48% | Population Normal (%) [3]: 100% | Population Pyknosed Nuclei (%) [3]: 16.79% and 10.88% | Population Tubulin-Different-Phenotype (%) [3]: 14.65% and 11.38% | Total Cell Count [3]: 268 and 193 | Population Apoptotic (%) [4]: 7.81% and 17.65% | Population Fragmented Nuclei (%) [4]: 13% and 8.14% | Population Healthy Nuclei (%) [4]: 55% and 72.09% | Population Hoechst High Intensity Objects (%) [4]: 0% | Population Membrane Permeable-Phenotype (%) [4]: 3.64% and 1.61% | Population Mitochondria Different-Phenotype (%) [4]: 14.55% and 32.26% | Population Mitotic Cells (%) [4]: 92.19% and 82.35% | Population Normal (%) [4]: 100% | Population Pyknosed Nuclei (%) [4]: 32% and 19.77% | Population Tubulin-Different-Phenotype (%) [4]: 37.27% and 46.77% | Total Cell Count [4]: 200 and 172 | Population Apoptotic (%) [5]: 15% and 35% | Population Fragmented Nuclei (%) [5]: 9.76% and 3.2% | Population Healthy Nuclei (%) [5]: 83.28% and 87.67% | Population Hoechst High Intensity Objects (%) [5]: 0% | Population Membrane Permeable-Phenotype (%) [5]: 1.26% and 2.6% | Population Mitochondria Different-Phenotype (%) [5]: 9.62% and 2.6% | Population Mitotic Cells (%) [5]: 85% and 65% | Population Normal (%) [5]: 100% | Population Pyknosed Nuclei (%) [5]: 6.97% and 9.13% | Population Tubulin-Different-Phenotype (%) [5]: 8.79% and 19.79% | Total Cell Count [5]: 287 and 219 | Population Apoptotic (%) [6]: 15% and 9.52% | Population Fragmented Nuclei (%) [6]: 10.91% and 9.6% | Population Healthy Nuclei (%) [6]: 70.91% and 78.53% | Population Hoechst High Intensity Objects (%) [6]: 0% | Population Membrane Permeable-Phenotype (%) [6]: 0.64% and 4.32% | Population Mitochondria Different-Phenotype (%) [6]: 20.51% and 13.67% | Population Mitotic Cells (%) [6]: 85% and 90.48% | Population Normal (%) [6]: 100% | Population Pyknosed Nuclei (%) [6]: 18.18% and 11.86% | Population Tubulin-Different-Phenotype (%) [6]: 28.21% and 56.83% | Total Cell Count [6]: 220 and 177

O=C(NCc1cccc(O)c1)Nc1nc(-c2ccncc2)cs1
Population Apoptotic (%) [1]: 12.12% and 27.78% | Population Healthy Nuclei (%) [1]: 41.38% and 76.34% | Population Hoechst High Intensity Objects (%) [1]: 0% | Population Membrane Permeable-Phenotype (%) [1]: 4.17% and 1.41% | Population Mitochondria Different-Phenotype (%) [1]: 6.94% and 9.15% | Population Mitotic Cells (%) [1]: 87.88% and 72.22% | Population Normal (%) [1]: 100% | Population Pyknosed Nuclei (%) [1]: 37.93% and 19.35% | Population Tubulin-Different-Phenotype (%) [1]: 8.33% and 6.34% | Total Cell Count [1]: 174 and 186 | Population Apoptotic (%) [2]: 9.52% and 18.18% | Population Fragmented Nuclei (%) [2]: 11.37% and 4.05% | Population Healthy Nuclei (%) [2]: 38.86% and 61.26% | Population Hoechst High Intensity Objects (%) [2]: 0% | Population Membrane Permeable-Phenotype (%) [2]: 7.32% and 2.21% | Population Mitochondria Different-Phenotype (%) [2]: 15.85% and 13.97% | Population Mitotic Cells (%) [2]: 90.48% and 81.82% | Population Normal (%) [2]: 100% | Population Pyknosed Nuclei (%) [2]: 49.76% and 34.68% | Population Tubulin-Different-Phenotype (%) [2]: 13.41% and 29.41% | Total Cell Count [2]: 211 and 222 | Population Apoptotic (%) [3]: 25.49% and 48.15% | Population Healthy Nuclei (%) [3]: 53.67% and 81.31% | Population Hoechst High Intensity Objects (%) [3]: 0% | Population Membrane Permeable-Phenotype (%) [3]: 3.16% and 0.62% | Population Mitochondria Different-Phenotype (%) [3]: 12.63% and 6.83% | Population Mitotic Cells (%) [3]: 74.51% and 51.85% | Population Normal (%) [3]: 100% | Population Pyknosed Nuclei (%) [3]: 28.81% and 13.64% | Population Tubulin-Different-Phenotype (%) [3]: 11.58% and 6.21% | Total Cell Count [3]: 177 and 198 | Population Apoptotic (%) [4]: 13.79% and 23.26% | Population Fragmented Nuclei (%) [4]: 8.5% and 3.62% | Population Healthy Nuclei (%) [4]: 48% and 76.92% | Population Hoechst High Intensity Objects (%) [4]: 0% | Population Membrane Permeable-Phenotype (%) [4]: 0% and 2.94% | Population Mitochondria Different-Phenotype (%) [4]: 7.29% and 8.82% | Population Mitotic Cells (%) [4]: 86.21% and 76.74% | Population Normal (%) [4]: 100% | Population Pyknosed Nuclei (%) [4]: 43.5% and 19.46% | Population Tubulin-Different-Phenotype (%) [4]: 17.71% and 29.41% | Total Cell Count [4]: 200 and 221 | Population Apoptotic (%) [5]: 55.56% and 38.46% | Population Fragmented Nuclei (%) [5]: 16.05% and 5.73% | Population Healthy Nuclei (%) [5]: 72.84% and 87.5% | Population Hoechst High Intensity Objects (%) [5]: 0% | Population Membrane Permeable-Phenotype (%) [5]: 0.85% and 0.6% | Population Mitotic Cells (%) [5]: 44.44% and 61.54% | Population Normal (%) [5]: 100% | Population Pyknosed Nuclei (%) [5]: 11.11% and 6.77% | Population Tubulin-Different-Phenotype (%) [5]: 3.39% and 6.55% | Total Cell Count [5]: 162 and 192 | Population Apoptotic (%) [6]: 16.67% and 18.42% | Population Healthy Nuclei (%) [6]: 74.44% and 81.61% | Population Hoechst High Intensity Objects (%) [6]: 0% | Population Membrane Permeable-Phenotype (%) [6]: 0.6% and 1.65% | Population Mitochondria Different-Phenotype (%) [6]: 12.05% and 3.3% | Population Mitotic Cells (%) [6]: 83.33% and 81.58% | Population Normal (%) [6]: 100% | Population Pyknosed Nuclei (%) [6]: 13.45% and 17.04% | Total Cell Count [6]: 223

Reference: ChEMBL document CHEMBL5724801, “EUbOPEN Chemogenomics Library - Multiplex” (2024)
